Measured values as given in article PMC8906121 (Current Research in Parasitology & Vector-borne Diseases, 2021).
Several values for one entry are separate records, joined by “and”; a condition that tells them apart may be missing. Equal entries are not always repeated.

Columns and labels:
[1] = system: Anopheles funestus FUMOZ-R (resistant); assay: Glazed tile contact bioassay, strain FUMOZ-R; assay type: in vivo; details: for LC50 (solo contact toxicity of synergist): synergist alone, 30 min exposure; for LC50 (solo contact toxicity of synergist) / LC50: mortality 24 h; for LC50: female adults, contact exposure 30 min
[2] = system: Anopheles funestus FANG (susceptible); assay: Glazed tile contact bioassay, strain FANG; assay type: in vivo; details: for LC50 (solo contact toxicity of synergist): synergist alone, 30 min exposure; for LC50 (solo contact toxicity of synergist) / LC50: mortality 24 h; for LC50: female adults, contact exposure 30 min
Outline: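 Adults aged 3–5 days, chilled to anaesthetize, recovered 1 h, then held 30 min on acetone-treated glazed tiles in two replicates of 10. Kept overnight on 10% dextrose; mortality scored at 24 h. Acetone-only control; Abbott correction for 5–20% control mortality, above 20% invalid. At least five repeats; probit LC50 with 95% CI. Synergist solo toxicity was tested the same way at 250–10,000 ppm.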

[3] = system: cytochrome P450s of microsomal preparations of Anopheles funestus strain FANG; assay: Michaelis-Menten kinetics of BOMFC O-debenzylation, FANG microsomes; assay type: biochemical; details: read-out: apparent Km
Outline: (§1)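 Microsomes from 30–50 adults, homogenized in pH 7.6 phosphate buffer with sucrose, DTT and EDTA, then spun 5,000× g, 15,000× g and 100,000× g at 4 °C. 4 μg protein incubated 1 h at 20 ± 1 °C with eleven BOMFC levels (200–0.195 μM) and 1 mM NADPH, in 0.01% zwittergent with 0.05% BSA. Stopped with pH 10 red-ox mix; hydroxycoumarin fluorescence read; quadruplicates; Michaelis-Menten fit.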

[4] = system: cytochrome P450s of microsomal preparations of Anopheles funestus strain FUMOZ-R; assay: Michaelis-Menten kinetics of BOMFC O-debenzylation, FUMOZ-R microsomes; assay type: biochemical; details: read-out: apparent Km
Outline: as §1

[5] = biological target: para-type voltage-gated sodium channels of Musca domestica (Musca domestica, UniProt Q25439); assay: Fluorescence-based membrane potential cation influx assay; assay type: cell-based; details: for EC50: EC50, HEK293-VGSC cells, membrane potential fluorescence
Sequence of para-type voltage-gated sodium channels of Musca domestica (Q25439 1-2105): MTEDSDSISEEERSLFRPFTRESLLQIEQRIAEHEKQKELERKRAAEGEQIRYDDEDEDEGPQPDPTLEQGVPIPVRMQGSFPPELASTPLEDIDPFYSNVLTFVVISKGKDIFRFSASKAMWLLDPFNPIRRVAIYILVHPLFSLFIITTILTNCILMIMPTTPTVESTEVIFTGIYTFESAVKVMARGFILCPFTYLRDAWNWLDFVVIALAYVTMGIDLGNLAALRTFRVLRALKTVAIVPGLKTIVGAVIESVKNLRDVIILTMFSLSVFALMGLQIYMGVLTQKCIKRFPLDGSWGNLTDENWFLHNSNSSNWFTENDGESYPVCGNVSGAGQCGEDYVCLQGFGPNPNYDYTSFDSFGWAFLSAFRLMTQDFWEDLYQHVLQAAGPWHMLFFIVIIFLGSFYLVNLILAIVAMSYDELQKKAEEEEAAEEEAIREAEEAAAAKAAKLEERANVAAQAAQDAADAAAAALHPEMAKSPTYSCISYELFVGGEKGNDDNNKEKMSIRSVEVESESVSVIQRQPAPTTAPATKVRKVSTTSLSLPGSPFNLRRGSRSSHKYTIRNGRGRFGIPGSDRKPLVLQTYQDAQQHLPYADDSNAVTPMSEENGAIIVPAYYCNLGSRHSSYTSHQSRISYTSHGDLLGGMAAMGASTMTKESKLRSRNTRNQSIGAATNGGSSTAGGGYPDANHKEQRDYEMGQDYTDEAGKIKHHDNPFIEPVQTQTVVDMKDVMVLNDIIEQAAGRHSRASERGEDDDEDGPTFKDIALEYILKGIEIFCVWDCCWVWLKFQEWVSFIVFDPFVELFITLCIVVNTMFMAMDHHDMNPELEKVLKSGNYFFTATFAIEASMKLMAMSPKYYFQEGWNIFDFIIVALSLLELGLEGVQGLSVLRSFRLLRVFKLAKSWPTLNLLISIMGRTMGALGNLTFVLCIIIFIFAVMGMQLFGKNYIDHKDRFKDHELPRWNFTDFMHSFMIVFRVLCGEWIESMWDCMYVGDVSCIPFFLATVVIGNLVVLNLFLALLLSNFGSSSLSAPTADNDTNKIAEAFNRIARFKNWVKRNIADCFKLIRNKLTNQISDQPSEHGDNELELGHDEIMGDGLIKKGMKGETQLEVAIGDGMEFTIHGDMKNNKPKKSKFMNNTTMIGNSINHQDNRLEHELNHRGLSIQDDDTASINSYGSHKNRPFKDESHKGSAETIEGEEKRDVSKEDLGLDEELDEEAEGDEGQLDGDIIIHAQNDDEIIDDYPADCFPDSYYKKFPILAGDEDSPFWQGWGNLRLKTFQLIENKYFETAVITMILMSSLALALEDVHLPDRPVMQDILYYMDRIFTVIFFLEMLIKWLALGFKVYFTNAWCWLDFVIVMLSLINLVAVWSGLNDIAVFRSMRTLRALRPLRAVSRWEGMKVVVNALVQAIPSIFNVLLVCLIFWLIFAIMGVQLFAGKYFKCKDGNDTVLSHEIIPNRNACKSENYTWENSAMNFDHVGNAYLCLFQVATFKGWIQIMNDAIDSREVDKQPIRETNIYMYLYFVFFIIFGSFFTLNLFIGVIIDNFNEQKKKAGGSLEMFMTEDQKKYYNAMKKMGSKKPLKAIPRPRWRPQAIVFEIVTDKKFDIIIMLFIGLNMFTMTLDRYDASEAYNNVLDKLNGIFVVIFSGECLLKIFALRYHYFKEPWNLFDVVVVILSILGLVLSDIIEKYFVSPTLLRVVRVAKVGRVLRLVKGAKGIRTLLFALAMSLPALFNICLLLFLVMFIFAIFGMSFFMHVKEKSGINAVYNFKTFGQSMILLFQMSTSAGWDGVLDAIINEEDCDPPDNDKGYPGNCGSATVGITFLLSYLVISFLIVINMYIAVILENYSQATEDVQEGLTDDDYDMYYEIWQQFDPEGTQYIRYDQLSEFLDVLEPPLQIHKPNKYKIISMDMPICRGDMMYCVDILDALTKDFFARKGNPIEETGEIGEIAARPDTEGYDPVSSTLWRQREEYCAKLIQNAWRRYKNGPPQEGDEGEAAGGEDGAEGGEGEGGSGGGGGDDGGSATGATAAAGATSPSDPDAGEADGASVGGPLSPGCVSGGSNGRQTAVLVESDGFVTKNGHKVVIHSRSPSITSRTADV

Drosophila wildtype VGSC = Drosophila wildtype VGSC expressed in Xenopus oocytes; ref Vais et al., 2003; cited from earlier work

**Q.** Which “LC50 (solo contact toxicity of synergist)” value [1] does the source give for `CCCCOCCOCCOCc1cc2c(cc1CCC)OCO2` [PBO, piperonyl butoxide] here?
**A.** Its value is > 1,000 mg/m^2.

**Q.** What about the “LC50 (solo contact toxicity of synergist)” value [2] of the same molecule?
**A.** Its value is 325 mg/m^2.

**Q.** Which results are given for `Nn1nnc2ccccc21` [1-ABT, 1-aminobenzotriazole]?
**A.** mortality at 750 mg/m2 ([1]; Anopheles funestus): < 10%; mortality at 750 mg/m2 ([2]; Anopheles funestus): < 10%

**Q.** For `O=c1cc(C(F)(F)F)c2ccc(OCOCc3ccccc3)cc2o1` [BOMFC, 7-benzyloxymethoxy-4-trifluoromethylcoumarin], which Km [3] is on record?
**A.** Its Km is 5.76 µM.

**Q.** And the Km [4]?
**A.** The Km was 4.41 µM.

**Q.** What does the source list for `CC1(C)[C@H](C=C(Cl)Cl)[C@H]1C(=O)OCc1c(F)c(F)cc(F)c1F` [Transfluthrin, 2,3,5,6-tetrafluorobenzyl(1R,3S)-3-(2,2-dichlorovinyl)-2,2-dimethylcyclo-propanecarboxylate]?
**A.** fold less active on VGSC than deltamethrin ([5]; compared with deltamethrin): more than 100 fold; LC50 [1]: 0.0576 mg/m^2; LC50 [2]: 0.023 mg/m^2; fold more active than permethrin ([2]; glazed tile bioassays against strain FANG): ≤ 25 fold

**Q.** Which “LC50 (solo contact toxicity of synergist)” value [1] does the source give for `CCCOC/C(=N\c1ccc(Cl)cc1C(F)(F)F)n1ccnc1` [Triflumizole, triflumizole] here?
**A.** Its value is 392 mg/m^2.

**Q.** What about the “LC50 (solo contact toxicity of synergist)” value [2] of the same molecule?
**A.** Its value is 136 mg/m^2.

**Q.** Which EC50 [5] does the source give for `CC1(C)C(C=C(Cl)Cl)C1C(=O)OCc1cccc(Oc2ccccc2)c1` (stereo not drawn) [Permethrin, permethrin] here?
**A.** Its EC50 is 721 nM.

**Q.** And the “RR fold lower than for deltamethrin” value ([1]; FUMOZ-R resistance ratio compared with deltamethrin)?
**A.** Its value is ~30 fold.

**Q.** What about the “Resistance ratio (RR)” value ([1]; LC50 FUMOZ-R divided by LC50 FANG) of the same molecule?
**A.** Its value is 7.76.

**Q.** And the LC50 [1]?
**A.** The LC50 was 4.21 mg/m^2.

**Q.** What about the LC50 [2] of the same molecule?
**A.** Its LC50 is 0.543 mg/m^2.

**Q.** For `CC1(C)C(C=C(Cl)Cl)C1C(=O)OC(C#N)c1cccc(Oc2ccccc2)c1` (stereo not drawn) [Cypermethrin], which EC50 [5] is on record?
**A.** The EC50 was 38.9 nM.

**Q.** What about the LC50 [1] of the same molecule?
**A.** Its LC50 is 7.54 mg/m^2.

**Q.** And the LC50 [2]?
**A.** Its LC50 is 0.0968 mg/m^2.

**Q.** Which EC50 [5] does the source give for `CC1(C)[C@H](C(=O)O[C@H](C#N)c2cccc(Oc3ccccc3)c2)[C@@H]1C=C(Br)Br` [Deltamethrin, deltamethrin] here?
**A.** The EC50 was 5.29 nM and 5.3 nM.

**Q.** And the LC50 [1]?
**A.** The LC50 was 4.61 mg/m^2.

**Q.** And the Kd (Drosophila wildtype VGSC)?
**A.** The Kd was 4.7 nM.

**Q.** And the LC50 [2]?
**A.** Its LC50 is 0.0206 mg/m^2.
